Source: ChEMBL document CHEMBL1141844, “Geranins A and B, new antiprotozoal A-type proanthocyanidins from Geranium niveum” (J Nat Prod, 1999)
≈ marks a conversion by molar mass, not a printed value. Calls of active or inactive are those of the source. The rule behind the calls is not given here.

Assays:
Entamoeba histolytica = test: Antiprotozoal activity against axenically grown trophozoites of Entamoeba histolytica HM1-IMSS after 48 hrs by MTT method; format: functional, organism-based
Summary of the method: (§1)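 Log-phase trophozoites from axenic culture: E. histolytica in TYI-S-33 with 10% bovine serum (inoculum 6 × 10³/mL), G. lamblia in modified TYI-S-33 with 10% calf serum (inoculum 5 × 10⁴/mL). Test material in DMSO/medium at 2.5–200 µg/mL, 48 h, 37 °C. Counted by haemocytometer, then MTT (0.075% final) plus PMS, 45 min, A570. Inhibition converted to probits and regressed on log concentration to give IC50. Duplicates, repeated at least three times.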

Giardia intestinalis = test: Antiprotozoal activity against axenically grown trophozoites of Giardia lamblia IMSS:0989:1 after 48 hrs by MTT method; format: functional, organism-based; conditions: Giardia duodenalis; summary of the method: as §1
A549 = test: Cytotoxicity against human A549 cells after 7 days by MTT method; format: functional, cell-based
Summary of the method: (§2)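 Run at the Purdue Cell Culture Laboratory as a seven-day MTT assay on human solid tumour lines, with adriamycin as the positive control.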

MCF7 = test: Cytotoxicity against human MCF7 cells after 7 days by MTT method; format: functional, cell-based; summary of the method: as §2
HT-29 = test: Cytotoxicity against human HT-29 cells after 7 days by MTT method; format: functional, cell-based; summary of the method: as §2

Compound	IC50 (Entamoeba histolytica) [µg/mL]	IC50 (Giardia intestinalis) [µg/mL]	Activity (A549)	Activity (MCF7)	Activity (HT-29)
COC(=O)c1cc(O)c(O)c(O)c1 [GALLIC ACID METHYL ESTER]	144 (≈ 780 µM)	49.2 (≈ 267 µM)	inactive	inactive	inactive
O=c1c(O[C@@H]2O[C@H](CO)[C@H](O)[C@H](O)[C@H]2O)c(-c2ccc(O)c(O)c2)oc2cc(O)cc(O)c12 [HYPEROSIDE]	109 (≈ 235 µM)	85.1 (≈ 183 µM)	inactive	inactive	inactive
Oc1ccc([C@H]2Oc3c(c(O)cc4c3[C@H]3c5c(O)cc(O)cc5O[C@@](c5ccc(O)cc5)(O4)[C@@H]3O)C[C@@H]2O)cc1 [GERANIN A]	185 (≈ 339 µM)	2.4 (≈ 4.41 µM)	inactive	inactive	inactive
Oc1ccc([C@H]2Oc3c(c(O)cc4c3[C@H]3c5c(O)cc(O)cc5O[C@@](c5ccc(O)c(O)c5)(O4)[C@@H]3O)C[C@@H]2O)cc1 [GERANIN B]	13.6 (≈ 24.3 µM)	6 (≈ 10.7 µM)	inactive	inactive	inactive
Cc1ncc([N+](=O)[O-])n1CCO [METRONIDAZOLE]	0.04 (≈ 0.234 µM)		inactive	inactive	inactive
CC1(C)CC[C@]2(C(=O)O)CC[C@]3(C)C(=CC[C@@H]4[C@@]5(C)CC[C@H](C(=O)/C=C/c6ccc(O)c(O)c6)C(C)(C)[C@@H]5CC[C@]43C)[C@@H]2C1	22.6 (≈ 37.5 µM)	31.2 (≈ 51.8 µM)	inactive	inactive	inactive
